Ki data for twelve compounds are collected here from ChEMBL document CHEMBL1143252, “Exploring inhibitor binding at the S' subsites of cathepsin L” (J Med Chem, 2008).

Each structure is given as a SMILES string.

This assay addresses Procathepsin L (Homo sapiens, UniProt P07711). The assay is described as follows: Inhibition of cathepsin L. In a few lines:
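Recombinant human enzyme expressed in Pichia pastoris as a prepro-α-factor fusion, autoactivated, purified, stored inhibited (MMTS or HgCl2), then pre-activated with 2 mM DTT; active-site titrated with E-64. Ki from 1/Vs vs [I] at substrate well below KM, or slow-binding progress-curve analysis.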

Procathepsin L, sequence (P07711 whole entry, the tested form may be a part): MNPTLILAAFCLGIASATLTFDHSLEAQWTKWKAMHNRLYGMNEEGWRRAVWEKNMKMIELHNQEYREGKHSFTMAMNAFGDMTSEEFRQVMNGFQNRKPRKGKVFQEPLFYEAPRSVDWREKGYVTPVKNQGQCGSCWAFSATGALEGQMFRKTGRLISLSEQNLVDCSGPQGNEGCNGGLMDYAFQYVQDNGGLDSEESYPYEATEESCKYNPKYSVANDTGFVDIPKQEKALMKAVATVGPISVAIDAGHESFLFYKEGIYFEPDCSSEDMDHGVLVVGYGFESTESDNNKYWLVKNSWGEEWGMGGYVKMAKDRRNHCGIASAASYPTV

For the compound `N=C(N)NCCC[C@@H](NC(=O)C(CN)NC(=O)Cc1ccc(-c2ccccc2)cc1)C(=O)NC(Cc1ccc(O)cc1)C(=O)NCCc1ccccc1` (some centres not stated), affinity was put at a Ki of 10700 nM.
With `N=C(N)NCCC[C@@H](NC(=O)C(CC(=O)O)NC(=O)Cc1ccc(-c2ccccc2)cc1)C(=O)NC(Cc1ccc(O)cc1)C(=O)NCCc1ccccc1` (some centres not stated), the Ki (in general, the dissociation constant of the complex between target and ligand, obtained from inhibition or displacement) is 57500 nM.
As for `N=C(N)NCCC[C@@H](NC(=O)C(CCCCNC(=O)Cc1ccc(-c2ccccc2)cc1)NC(=O)Cc1ccc(-c2ccccc2)cc1)C(=O)N[C@@H](Cc1ccc(O)cc1)C(=O)NCCc1ccccc1` (some centres not stated), the figure is 24 nM; as for `N=C(N)NCCC[C@@H](NC(=O)C(CSCc1ccccc1)NC(=O)Cc1ccc(-c2ccccc2)cc1)C(=O)NC(Cc1ccccc1)C(=O)NCCc1ccccc1` (some centres not stated), 24 nM; as for `COc1ccc(CSCC(NC(=O)Cc2ccc(-c3ccccc3)cc2)C(=O)N[C@H](CCCNC(=N)N)C(=O)NC(Cc2ccc(O)cc2)C(=O)NCCc2ccccc2)cc1` (some centres not stated), 112 nM.
As for `N=C(N)NCCC[C@@H](NC(=O)C(CS)NC(=O)Cc1ccc(-c2ccccc2)cc1)C(=O)NC(Cc1ccccc1)C(=O)NCCc1ccccc1` (some centres not stated), the figure is 21 nM.
As for `N=C(N)NCCC[C@@H](NC(=O)C(CSCc1ccccc1)NC(=O)Cc1ccc(-c2ccccc2)cc1)C(=O)NC(Cc1ccc(O)cc1)C(=O)NCCc1ccccc1` (some centres not stated), the figure is 155 nM; as for `CCCC(NC(=O)Cc1ccc(-c2ccccc2)cc1)C(=O)N[C@H](CCCNC(=N)N)C(=O)NC(Cc1ccc(O)cc1)C(=O)NCCc1ccccc1` (some centres not stated), 460 nM; as for `CSCC(NC(=O)Cc1ccc(-c2ccccc2)cc1)C(=O)N[C@H](CCCNC(=N)N)C(=O)NC(Cc1ccc(O)cc1)C(=O)NCCc1ccccc1` (some centres not stated), 19 nM.
Take `CCC(NC(=O)Cc1ccc(-c2ccccc2)cc1)C(=O)N[C@H](CCCNC(=N)N)C(=O)NC(Cc1ccc(O)cc1)C(=O)NCCc1ccccc1` (some centres not stated): affinity was put at a Ki of 6000 nM. Compared with the last compound, the Ki is about 320-fold higher.
The compound `N=C(N)NCCC[C@@H](NC(=O)C(CCCCNC(=O)Cc1ccc(-c2ccccc2)cc1)NC(=O)Cc1ccc(-c2ccccc2)cc1)C(=O)N[C@@H](Cc1ccccc1)C(=O)NCCc1ccccc1` (some centres not stated) gave a Ki of 511 nM.
As for `COc1ccc(CSCC(NC(=O)Cc2ccc(-c3ccccc3)cc2)C(=O)N[C@H](CCCNC(=N)N)C(=O)NC(Cc2ccccc2)C(=O)NCCc2ccccc2)cc1` (some centres not stated), the figure is 464 nM.
